What follows are compounds tested on Fibroblast (assay: Cytotoxicity against human fibroblasts assessed as inhibition of cell growth incubated for 48 hrs by resazurin reduction test). Settings: not given.
Type: cell-based
Procedure, shortened: (§1)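 Monolayers grown in MEM with 10% fetal calf serum, pyruvate, vitamins, non-essential amino acids and gentamicin at 37 °C, 5% CO2. Cells were seeded at 5×10^3/well and left 16 h to adhere. Compounds were added from DMSO stocks (final 0.5% DMSO) for 48 h continuous exposure, in triplicate. Resazurin 25 μg/mL was then added for 1 h and fluorescence read at 530/590 nm. IC50 was taken from concentration–cell number curves as % of control after blank subtraction.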
`CC(=O)OC[C@H]1O[C@@H](OC(=O)Nc2ccc(NC(=O)CNC(=O)CCCc3ccc(N(CCCl)CCCl)cc3)cc2)[C@H](F)[C@@H](OC(C)=O)[C@@H]1OC(C)=O` was tested, and the IC50 was 21 µM.
Work on `CC(=O)OC[C@H]1O[C@@H](OC(=O)NCC(=O)Nc2ccc(OC(=O)CCCc3ccc(N(CCCl)CCCl)cc3)cc2)[C@H](F)[C@@H](OC(C)=O)[C@@H]1OC(C)=O` yielded an IC50 of 32 µM.
In the case of `CC(=O)OC[C@H]1O[C@@H](OC(=O)c2ccc(NC(=O)CCCc3ccc(N(CCCl)CCCl)cc3)cc2)[C@H](F)[C@@H](OC(C)=O)[C@@H]1OC(C)=O`, the IC50 is reported as 4 µM.
With `CC(=O)OC[C@H]1O[C@@H](NC(=O)COC(=O)CCCc2ccc(N(CCCl)CCCl)cc2)[C@H](F)[C@@H](OC(C)=O)[C@@H]1OC(C)=O` the IC50 was over 50 µM.
`CC(=O)OC[C@H]1O[C@@H](Oc2ccc(NC(=O)c3ccc(NC(=O)CCCc4ccc(N(CCCl)CCCl)cc4)cc3)cc2)[C@H](F)[C@@H](OC(C)=O)[C@@H]1OC(C)=O` showed an IC50 of 3 µM.
In the case of `CC(=O)OC[C@H]1O[C@@H](Oc2ccc(NC(=O)CC(=O)NCCCc3ccc(N(CCCl)CCCl)cc3)cc2)[C@H](F)[C@@H](OC(C)=O)[C@@H]1OC(C)=O`, the IC50 is reported as over 50 µM.
Compound `CC(=O)OC[C@H]1O[C@@H](NC(=O)CC(=O)NCCCc2ccc(N(CCCl)CCCl)cc2)[C@H](F)[C@@H](OC(C)=O)[C@@H]1OC(C)=O` has an IC50 of 13 µM.
For `CC(=O)OC[C@H]1O[C@@H](OC(=O)Nc2ccc(NC(=O)CCCc3ccc(N(CCCl)CCCl)cc3)cc2)[C@H](F)[C@@H](OC(C)=O)[C@@H]1OC(C)=O`, the IC50 was over 50 µM.
With `CC(=O)OC[C@H]1O[C@@H](Oc2ccc(NC(=O)CNC(=O)CCCc3ccc(N(CCCl)CCCl)cc3)cc2)[C@H](F)[C@@H](OC(C)=O)[C@@H]1OC(C)=O` the IC50 was 17 µM.

The compounds below were run on PC-3 (assay: Cytotoxicity against human PC3 assessed as inhibition of cell growth incubated for 48 hrs by resazurin reduction test). Settings: PC-3, 48 h.
Type: functional, cell-based
Procedure, shortened: as §1
Work on `CC(=O)OC[C@H]1O[C@@H](OC(=O)Nc2ccc(NC(=O)CNC(=O)CCCc3ccc(N(CCCl)CCCl)cc3)cc2)[C@H](F)[C@@H](OC(C)=O)[C@@H]1OC(C)=O` yielded an IC50 of 4.9 µM.
With `CC(=O)OC[C@H]1O[C@@H](OC(=O)NCC(=O)Nc2ccc(OC(=O)CCCc3ccc(N(CCCl)CCCl)cc3)cc2)[C@H](F)[C@@H](OC(C)=O)[C@@H]1OC(C)=O` the IC50 was over 50 µM.
For `CC(=O)OC[C@H]1O[C@@H](OC(=O)c2ccc(NC(=O)CCCc3ccc(N(CCCl)CCCl)cc3)cc2)[C@H](F)[C@@H](OC(C)=O)[C@@H]1OC(C)=O`, the IC50 was 4 µM.
With `CC(=O)OC[C@H]1O[C@@H](NC(=O)COC(=O)CCCc2ccc(N(CCCl)CCCl)cc2)[C@H](F)[C@@H](OC(C)=O)[C@@H]1OC(C)=O` the IC50 was over 50 µM.
`CC(=O)OC[C@H]1O[C@@H](Oc2ccc(NC(=O)c3ccc(NC(=O)CCCc4ccc(N(CCCl)CCCl)cc4)cc3)cc2)[C@H](F)[C@@H](OC(C)=O)[C@@H]1OC(C)=O` showed an IC50 of 2.1 µM.
Compound `CC(=O)OC[C@H]1O[C@@H](Oc2ccc(NC(=O)CC(=O)NCCCc3ccc(N(CCCl)CCCl)cc3)cc2)[C@H](F)[C@@H](OC(C)=O)[C@@H]1OC(C)=O` has an IC50 of 8 µM.
`CC(=O)OC[C@H]1O[C@@H](NC(=O)CC(=O)NCCCc2ccc(N(CCCl)CCCl)cc2)[C@H](F)[C@@H](OC(C)=O)[C@@H]1OC(C)=O` gave an IC50 of 5 µM.
Work on `CC(=O)OC[C@H]1O[C@@H](OC(=O)Nc2ccc(NC(=O)CCCc3ccc(N(CCCl)CCCl)cc3)cc2)[C@H](F)[C@@H](OC(C)=O)[C@@H]1OC(C)=O` yielded an IC50 of 3.6 µM.
Compound `CC(=O)OC[C@H]1O[C@@H](Oc2ccc(NC(=O)CNC(=O)CCCc3ccc(N(CCCl)CCCl)cc3)cc2)[C@H](F)[C@@H](OC(C)=O)[C@@H]1OC(C)=O` has an IC50 of 7 µM.

These compounds were tested on MCF7 (assay: Cytotoxicity against human MCF7 assessed as inhibition of cell growth incubated for 48 hrs by resazurin reduction test). Settings: MCF7, 48 h.
Type: functional, cell-based
Procedure, shortened: as §1
With `CC(=O)OC[C@H]1O[C@@H](OC(=O)Nc2ccc(NC(=O)CNC(=O)CCCc3ccc(N(CCCl)CCCl)cc3)cc2)[C@H](F)[C@@H](OC(C)=O)[C@@H]1OC(C)=O` the IC50 was 15 µM.
Work on `CC(=O)OC[C@H]1O[C@@H](OC(=O)NCC(=O)Nc2ccc(OC(=O)CCCc3ccc(N(CCCl)CCCl)cc3)cc2)[C@H](F)[C@@H](OC(C)=O)[C@@H]1OC(C)=O` yielded an IC50 of 39.5 µM.
With `CC(=O)OC[C@H]1O[C@@H](OC(=O)c2ccc(NC(=O)CCCc3ccc(N(CCCl)CCCl)cc3)cc2)[C@H](F)[C@@H](OC(C)=O)[C@@H]1OC(C)=O` the IC50 was 6 µM.
`CC(=O)OC[C@H]1O[C@@H](NC(=O)COC(=O)CCCc2ccc(N(CCCl)CCCl)cc2)[C@H](F)[C@@H](OC(C)=O)[C@@H]1OC(C)=O` showed an IC50 of over 50 µM.
`CC(=O)OC[C@H]1O[C@@H](Oc2ccc(NC(=O)c3ccc(NC(=O)CCCc4ccc(N(CCCl)CCCl)cc4)cc3)cc2)[C@H](F)[C@@H](OC(C)=O)[C@@H]1OC(C)=O` was tested, and the IC50 was 3.4 µM.
In the case of `CC(=O)OC[C@H]1O[C@@H](Oc2ccc(NC(=O)CC(=O)NCCCc3ccc(N(CCCl)CCCl)cc3)cc2)[C@H](F)[C@@H](OC(C)=O)[C@@H]1OC(C)=O`, the IC50 is reported as 14 µM.
Work on `CC(=O)OC[C@H]1O[C@@H](NC(=O)CC(=O)NCCCc2ccc(N(CCCl)CCCl)cc2)[C@H](F)[C@@H](OC(C)=O)[C@@H]1OC(C)=O` yielded an IC50 of 9 µM.
Work on `CC(=O)OC[C@H]1O[C@@H](OC(=O)Nc2ccc(NC(=O)CCCc3ccc(N(CCCl)CCCl)cc3)cc2)[C@H](F)[C@@H](OC(C)=O)[C@@H]1OC(C)=O` yielded an IC50 of 35 µM.
With `CC(=O)OC[C@H]1O[C@@H](Oc2ccc(NC(=O)CNC(=O)CCCc3ccc(N(CCCl)CCCl)cc3)cc2)[C@H](F)[C@@H](OC(C)=O)[C@@H]1OC(C)=O` the IC50 was 16 µM.

Each compound was assayed on A549 (assay: Cytotoxicity against human A549 assessed as inhibition of cell growth incubated for 48 hrs by resazurin reduction test). Settings: A549, 48 h.
Type: functional, cell-based
Procedure, shortened: as §1
In the case of `CC(=O)OC[C@H]1O[C@@H](OC(=O)Nc2ccc(NC(=O)CNC(=O)CCCc3ccc(N(CCCl)CCCl)cc3)cc2)[C@H](F)[C@@H](OC(C)=O)[C@@H]1OC(C)=O`, the IC50 is reported as 9 µM.
In the case of `CC(=O)OC[C@H]1O[C@@H](OC(=O)NCC(=O)Nc2ccc(OC(=O)CCCc3ccc(N(CCCl)CCCl)cc3)cc2)[C@H](F)[C@@H](OC(C)=O)[C@@H]1OC(C)=O`, the IC50 is reported as 39 µM.
`CC(=O)OC[C@H]1O[C@@H](OC(=O)c2ccc(NC(=O)CCCc3ccc(N(CCCl)CCCl)cc3)cc2)[C@H](F)[C@@H](OC(C)=O)[C@@H]1OC(C)=O` gave an IC50 of 1.7 µM.
Compound `CC(=O)OC[C@H]1O[C@@H](NC(=O)COC(=O)CCCc2ccc(N(CCCl)CCCl)cc2)[C@H](F)[C@@H](OC(C)=O)[C@@H]1OC(C)=O` has an IC50 of 15 µM.
For `CC(=O)OC[C@H]1O[C@@H](Oc2ccc(NC(=O)c3ccc(NC(=O)CCCc4ccc(N(CCCl)CCCl)cc4)cc3)cc2)[C@H](F)[C@@H](OC(C)=O)[C@@H]1OC(C)=O`, the IC50 was 6 µM.
With `CC(=O)OC[C@H]1O[C@@H](Oc2ccc(NC(=O)CC(=O)NCCCc3ccc(N(CCCl)CCCl)cc3)cc2)[C@H](F)[C@@H](OC(C)=O)[C@@H]1OC(C)=O` the IC50 was over 50 µM.
For `CC(=O)OC[C@H]1O[C@@H](NC(=O)CC(=O)NCCCc2ccc(N(CCCl)CCCl)cc2)[C@H](F)[C@@H](OC(C)=O)[C@@H]1OC(C)=O`, the IC50 was 8 µM.
Work on `CC(=O)OC[C@H]1O[C@@H](OC(=O)Nc2ccc(NC(=O)CCCc3ccc(N(CCCl)CCCl)cc3)cc2)[C@H](F)[C@@H](OC(C)=O)[C@@H]1OC(C)=O` yielded an IC50 of 2 µM.

These compounds were tested on M4Beu cell line (assay: Cytotoxicity against human M4Beu assessed as inhibition of cell growth incubated for 48 hrs by resazurin reduction test). Settings: not given.
Type: functional, cell-based
Procedure, shortened: as §1
`CC(=O)OC[C@H]1O[C@@H](OC(=O)Nc2ccc(NC(=O)CNC(=O)CCCc3ccc(N(CCCl)CCCl)cc3)cc2)[C@H](F)[C@@H](OC(C)=O)[C@@H]1OC(C)=O` was tested, and the IC50 was 31 µM.
`CC(=O)OC[C@H]1O[C@@H](OC(=O)NCC(=O)Nc2ccc(OC(=O)CCCc3ccc(N(CCCl)CCCl)cc3)cc2)[C@H](F)[C@@H](OC(C)=O)[C@@H]1OC(C)=O` showed an IC50 of 30 µM.
Work on `CC(=O)OC[C@H]1O[C@@H](OC(=O)c2ccc(NC(=O)CCCc3ccc(N(CCCl)CCCl)cc3)cc2)[C@H](F)[C@@H](OC(C)=O)[C@@H]1OC(C)=O` yielded an IC50 of 6 µM.
Work on `CC(=O)OC[C@H]1O[C@@H](NC(=O)COC(=O)CCCc2ccc(N(CCCl)CCCl)cc2)[C@H](F)[C@@H](OC(C)=O)[C@@H]1OC(C)=O` yielded an IC50 of over 50 µM.
`CC(=O)OC[C@H]1O[C@@H](Oc2ccc(NC(=O)c3ccc(NC(=O)CCCc4ccc(N(CCCl)CCCl)cc4)cc3)cc2)[C@H](F)[C@@H](OC(C)=O)[C@@H]1OC(C)=O` showed an IC50 of 3 µM.
`CC(=O)OC[C@H]1O[C@@H](Oc2ccc(NC(=O)CC(=O)NCCCc3ccc(N(CCCl)CCCl)cc3)cc2)[C@H](F)[C@@H](OC(C)=O)[C@@H]1OC(C)=O` was tested, and the IC50 was 13.8 µM.
`CC(=O)OC[C@H]1O[C@@H](NC(=O)CC(=O)NCCCc2ccc(N(CCCl)CCCl)cc2)[C@H](F)[C@@H](OC(C)=O)[C@@H]1OC(C)=O` showed an IC50 of 12 µM.
`CC(=O)OC[C@H]1O[C@@H](OC(=O)Nc2ccc(NC(=O)CCCc3ccc(N(CCCl)CCCl)cc3)cc2)[C@H](F)[C@@H](OC(C)=O)[C@@H]1OC(C)=O` was tested, and the IC50 was 29 µM.
`CC(=O)OC[C@H]1O[C@@H](Oc2ccc(NC(=O)CNC(=O)CCCc3ccc(N(CCCl)CCCl)cc3)cc2)[C@H](F)[C@@H](OC(C)=O)[C@@H]1OC(C)=O` showed an IC50 of 15 µM.

The compounds below were run on PA-1 (assay: Cytotoxicity against human PA1 assessed as inhibition of cell growth incubated for 48 hrs by resazurin reduction test). Settings: PA-1, 48 h.
Type: functional, cell-based
Procedure, shortened: as §1
Compound `CC(=O)OC[C@H]1O[C@@H](OC(=O)Nc2ccc(NC(=O)CNC(=O)CCCc3ccc(N(CCCl)CCCl)cc3)cc2)[C@H](F)[C@@H](OC(C)=O)[C@@H]1OC(C)=O` has an IC50 of 1.3 µM.
Work on `CC(=O)OC[C@H]1O[C@@H](OC(=O)NCC(=O)Nc2ccc(OC(=O)CCCc3ccc(N(CCCl)CCCl)cc3)cc2)[C@H](F)[C@@H](OC(C)=O)[C@@H]1OC(C)=O` yielded an IC50 of 9 µM.
Compound `CC(=O)OC[C@H]1O[C@@H](OC(=O)c2ccc(NC(=O)CCCc3ccc(N(CCCl)CCCl)cc3)cc2)[C@H](F)[C@@H](OC(C)=O)[C@@H]1OC(C)=O` has an IC50 of 0.45 µM.
`CC(=O)OC[C@H]1O[C@@H](NC(=O)COC(=O)CCCc2ccc(N(CCCl)CCCl)cc2)[C@H](F)[C@@H](OC(C)=O)[C@@H]1OC(C)=O` gave an IC50 of 3.8 µM.
With `CC(=O)OC[C@H]1O[C@@H](Oc2ccc(NC(=O)CC(=O)NCCCc3ccc(N(CCCl)CCCl)cc3)cc2)[C@H](F)[C@@H](OC(C)=O)[C@@H]1OC(C)=O` the IC50 was 2 µM.
`CC(=O)OC[C@H]1O[C@@H](NC(=O)CC(=O)NCCCc2ccc(N(CCCl)CCCl)cc2)[C@H](F)[C@@H](OC(C)=O)[C@@H]1OC(C)=O` showed an IC50 of 0.4 µM.
In the case of `CC(=O)OC[C@H]1O[C@@H](OC(=O)Nc2ccc(NC(=O)CCCc3ccc(N(CCCl)CCCl)cc3)cc2)[C@H](F)[C@@H](OC(C)=O)[C@@H]1OC(C)=O`, the IC50 is reported as 1.2 µM.
Compound `CC(=O)OC[C@H]1O[C@@H](Oc2ccc(NC(=O)CNC(=O)CCCc3ccc(N(CCCl)CCCl)cc3)cc2)[C@H](F)[C@@H](OC(C)=O)[C@@H]1OC(C)=O` has an IC50 of 1.5 µM.
